Measurements reported in ChEMBL document CHEMBL4819122, “Novel 4-(piperazin-1-yl)quinolin-2(1H)-one bearing thiazoles with antiproliferative activity through VEGFR-2-TK inhibition” (Bioorg Med Chem, 2021).
The source made the active and inactive calls. The calls are words filed in the database; no cut-off is given here.

Experiments:
MDA-MB-231 = test: Cytotoxicity against human MDA-MB-231 assessed as growth inhibition at 10 uM by NCI protocol relative to control; assay type: functional; settings: read-out: GI
In short: (§1)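 Run by NCI as a single-dose screen at 10 μM across the sixty-cell-line panel, which covers nine human tumour tissue types. The read-out is percent growth inhibition of treated cells relative to untreated cells.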

DU-145 = test: Cytotoxicity against human DU-145 assessed as growth inhibition at 10 uM by NCI protocol relative to control; assay type: functional; settings: read-out: GI; in short: as §1
U-251 = test: Cytotoxicity against human U251 assessed as growth inhibition at 10 uM by NCI protocol relative to control; assay type: functional; settings: read-out: GI
In short: (§2)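 Run by the NCI under its standard protocol: one dose of 10 μM against a sixty-line panel from nine human tumour tissues. Result given as percent growth inhibition of treated cells relative to untreated cells.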

HL-60 = test: Cytotoxicity against human HL60 assessed as growth inhibition at 10 uM by NCI protocol relative to control; assay type: functional; settings: read-out: GI; in short: as §1
NCI-H23 = test: Cytotoxicity against human NCI-H23 assessed as growth inhibition at 10 uM by NCI protocol relative to control; assay type: functional; settings: read-out: GI; in short: as §1
T47D = test: Cytotoxicity against human T-47D assessed as growth inhibition at 10 uM by NCI protocol relative to control; assay type: functional; settings: read-out: GI; in short: as §2
COLO 205 = test: Cytotoxicity against human COLO 205 assessed as growth inhibition at 10 uM by NCI protocol relative to control; assay type: functional; settings: read-out: GI; in short: as §1
MDA-MB-435 = test: Cytotoxicity against human MDA-MB-435 assessed as growth inhibition at 10 uM by NCI protocol relative to control; assay type: functional, cell-based; in short: as §1
HCT-116 = test: Cytotoxicity against human HCT-116 assessed as growth inhibition at 10 uM by NCI protocol relative to control; assay type: functional; settings: read-out: GI; in short: as §1
SN12C = test: Cytotoxicity against human SN12C assessed as growth inhibition at 10 uM by NCI protocol relative to control; assay type: functional; settings: read-out: GI; in short: as §2
CCRF-CEM = test: Cytotoxicity against human CCRF-CEM assessed as growth inhibition at 10 uM by NCI protocol relative to control; assay type: functional; settings: read-out: GI; in short: as §1
OVCAR-4 = test: Cytotoxicity against human OVCAR-4 assessed as growth inhibition at 10 uM by NCI protocol relative to control; assay type: functional; settings: read-out: GI; in short: as §1
UO-31 = test: Cytotoxicity against human UO31 assessed as growth inhibition at 10 uM by NCI protocol relative to control; assay type: functional; settings: read-out: GI; in short: as §2
A549 = test: Cytotoxicity against human A549 assessed as growth inhibition at 10 uM by NCI protocol relative to control; assay type: functional; settings: read-out: GI; in short: as §1
786-0 = test: Cytotoxicity against human 786-0 assessed as growth inhibition at 10 uM by NCI protocol relative to control; assay type: functional; settings: read-out: GI; in short: as §1
SK-MEL-5 = test: Cytotoxicity against human SK-MEL-5 assessed as growth inhibition at 10 uM by NCI protocol relative to control; assay type: functional; settings: read-out: GI; in short: as §1
PC-3 = test: Cytotoxicity against human PC3 assessed as growth inhibition at 10 uM by NCI protocol relative to control; assay type: functional; settings: read-out: GI; in short: as §1
ACHN = test: Cytotoxicity against human ACHN assessed as growth inhibition at 10 uM by NCI protocol relative to control; assay type: functional; settings: read-out: GI; in short: as §1
SR = test: Cytotoxicity against human SR assessed as growth inhibition at 10 uM by NCI protocol relative to control; assay type: functional; settings: read-out: GI; in short: as §2
SK-MEL-2 = test: Cytotoxicity against human SK-MEL-2 assessed as growth inhibition at 10 uM by NCI protocol relative to control; assay type: functional; settings: read-out: GI; in short: as §1
TK-10 = test: Cytotoxicity against human TK-10 assessed as growth inhibition at 10 uM by NCI protocol relative to control; assay type: functional; settings: read-out: GI; in short: as §2
HT-29 = test: Cytotoxicity against human HT29 assessed as growth inhibition at 10 uM by NCI protocol relative to control; assay type: functional; settings: read-out: GI; in short: as §1
SW-620 = test: Cytotoxicity against human SW-620 assessed as growth inhibition at 10 uM by NCI protocol relative to control; assay type: functional; settings: read-out: GI; in short: as §2
OVCAR-8 = test: Cytotoxicity against human OVCAR-8 assessed as growth inhibition at 10 uM by NCI protocol relative to control; assay type: functional; settings: read-out: GI; in short: as §1
KM12 = test: Cytotoxicity against human KM12 assessed as growth inhibition at 10 uM by NCI protocol relative to control; assay type: functional; settings: read-out: GI; in short: as §1
SK-MEL-28 = test: Cytotoxicity against human SK-MEL-28 assessed as growth inhibition at 10 uM by NCI protocol relative to control; assay type: functional; settings: read-out: GI; in short: as §1
UACC-62 = test: Cytotoxicity against human UACC-62 assessed as growth inhibition at 10 uM by NCI protocol relative to control; assay type: functional; settings: read-out: GI; in short: as §2
RXF 393 = test: Cytotoxicity against human RXF 393 assessed as growth inhibition at 10 uM by NCI protocol relative to control; assay type: functional; settings: read-out: GI; in short: as §1
EKVX = test: Cytotoxicity against human EKVX assessed as growth inhibition at 10 uM by NCI protocol relative to control; assay type: functional; settings: read-out: GI; in short: as §1
MOLT-4 = test: Cytotoxicity against human MOLT-4 assessed as growth inhibition at 10 uM by NCI protocol relative to control; assay type: functional; settings: read-out: GI; in short: as §1
HOP-92 = test: Cytotoxicity against human HOP-92 assessed as growth inhibition at 10 uM by NCI protocol relative to control; assay type: functional; settings: read-out: GI; in short: as §1
IGROV-1 = test: Cytotoxicity against human IGROVI assessed as growth inhibition at 10 uM by NCI protocol relative to control; assay type: functional; settings: read-out: GI; in short: as §1
SNB-75 = test: Cytotoxicity against human SNB-75 assessed as growth inhibition at 10 uM by NCI protocol relative to control; assay type: functional; settings: read-out: GI; in short: as §2
Malme-3M = test: Cytotoxicity against human MALME-3M assessed as growth inhibition at 10 uM by NCI protocol relative to control; assay type: functional; settings: read-out: GI; in short: as §1
SF-295 = test: Cytotoxicity against human SF-295 assessed as growth inhibition at 10 uM by NCI protocol relative to control; assay type: functional; settings: read-out: GI; in short: as §1
MCF7 = test: Cytotoxicity against human MCF7 assessed as growth inhibition at 10 uM by NCI protocol relative to control; assay type: functional; settings: read-out: GI; in short: as §1
Hs-578T = test: Cytotoxicity against human HS 578T assessed as growth inhibition at 10 uM by NCI protocol relative to control; assay type: functional; settings: read-out: GI; in short: as §1
K562 = test: Cytotoxicity against human K-562 assessed as growth inhibition at 10 uM by NCI protocol relative to control; assay type: functional; settings: read-out: GI; in short: as §1
SF-268 = test: Cytotoxicity against human SF-268 assessed as growth inhibition at 10 uM by NCI protocol relative to control; assay type: functional; settings: read-out: GI; in short: as §1
MDA-MB-468 = test: Cytotoxicity against human MDA-MB-468 assessed as growth inhibition at 10 uM by NCI protocol relative to control; assay type: functional; settings: read-out: GI; in short: as §1
NCI-H226 = test: Cytotoxicity against human NCI-H226 assessed as growth inhibition at 10 uM by NCI protocol relative to control; assay type: functional; settings: read-out: GI; in short: as §1
NCI-H322M = test: Cytotoxicity against human NCI-H322M assessed as growth inhibition at 10 uM by NCI protocol relative to control; assay type: functional; settings: read-out: GI; in short: as §1

In the case of `Cc1ccc(-c2csc(NC(=O)CN3CCN(c4cc(=O)[nH]c5ccc(F)cc45)CC3)n2)cc1`, the inhibition of growth at 10 µM (MDA-MB-231) is reported as 19%, the inhibition of growth at 10 µM (DU-145) is reported as 47.4% and the inhibition of growth at 10 µM (U-251) is reported as 44.4%. It also gave an inhibition of growth at 10 µM (HL-60) of 40.6%, an inhibition of growth at 10 µM (NCI-H23) of 21.6% and an inhibition of growth at 10 µM (T47D) of 74.3%. The inhibition of growth at 10 µM (COLO 205) was 10.7%, the “growth inhibition (GI)” value (MDA-MB-435) was “inactive” and the inhibition of growth at 10 µM (HCT-116) was 45.2%. For the same compound, the inhibition of growth at 10 µM (SN12C) was 45.1%, the inhibition of growth at 10 µM (CCRF-CEM) was 47% and the inhibition of growth at 10 µM (OVCAR-4) was 30.6%. For the same compound, the inhibition of growth at 10 µM (UO-31) was 35.4%, the inhibition of growth at 10 µM (A549) was 43.7% and the inhibition of growth at 10 µM (786-0) was 25.6%. The inhibition of growth at 10 µM (SK-MEL-5) was 44%, the inhibition of growth at 10 µM (PC-3) was 55.9% and the inhibition of growth at 10 µM (ACHN) was 44.1%. It also gave an inhibition of growth at 10 µM (SR) of 47.5%, an inhibition of growth at 10 µM (SK-MEL-2) of 10.2% and an inhibition of growth at 10 µM (TK-10) of 46.3%. For the same compound, the inhibition of growth at 10 µM (HT-29) was 21.5%, the inhibition of growth at 10 µM (SW-620) was 37% and the inhibition of growth at 10 µM (OVCAR-8) was 23.2%. It also gave an inhibition of growth at 10 µM (KM12) of 13.3%, an inhibition of growth at 10 µM (SK-MEL-28) of 17.8% and an inhibition of growth at 10 µM (UACC-62) of 33.9%. The inhibition of growth at 10 µM (RXF 393) was 27%, the inhibition of growth at 10 µM (EKVX) was 42.1% and the inhibition of growth at 10 µM (MOLT-4) was 53.2%. For the same compound, the inhibition of growth at 10 µM (HOP-92) was 39.7%, the inhibition of growth at 10 µM (IGROV-1) was 52.6% and the inhibition of growth at 10 µM (SNB-75) was 32.6%. It also gave an inhibition of growth at 10 µM (Malme-3M) of 43.5%, an inhibition of growth at 10 µM (SF-295) of 20.3% and an inhibition of growth at 10 µM (MCF7) of 33.5%. It also gave an inhibition of growth at 10 µM (Hs-578T) of 41.4%, an inhibition of growth at 10 µM (K562) of 42.4% and an inhibition of growth at 10 µM (SF-268) of 14.5%. For the same compound, the inhibition of growth at 10 µM (MDA-MB-468) was 41.5%, the inhibition of growth at 10 µM (NCI-H226) was 11.7% and the inhibition of growth at 10 µM (NCI-H322M) was 18.9%.
